The species entered for assay [1] is Rattus norvegicus. Kind of assay: Compound was tested in vitro for uterotonic activity in rat. It is filed as functional. The gist of the method: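 Isolated uterine horns from virgin rats in natural estrus (Holton method as modified by Munsick), Mg2+-free van Dyke-Hastings solution as bath. Where activity was measurable, Schild four-point design with at least ten determinations on three animals.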

Another assay is filed under the species Gallus gallus. Kind of assay: Compound was tested in vitro for avain vasopressor activity. It counts as functional. As to conditions: in the assay text read “vasodepressor” for “vasopressor”. The gist of the method: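 Vasodepressor assay in conscious White Leghorn roosters (Coon method, modified). Where activity was measurable, Schild four-point design with at least ten determinations on three animals.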

Assay [2] is filed under the species Rattus norvegicus. Kind of assay: Compound was tested for percent maximum uterotonic response. It counts as functional. The gist of the method: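 Isolated uterine horns from virgin rats in natural estrus, bathed in Mg2+-free van Dyke-Hastings solution. Dose-response by individual injection, doses raised geometrically in 0.5 log10 steps until a maximal response was reached.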

The species entered for assay [3] is Rattus norvegicus. The experiment in a line: Compound was tested in vitro for antidiuretic activity in rat. The following applies: in the assay text read “in vivo” for “in vitro”. It is filed as functional, Urine. Summed up:
(§1)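 Anesthetized male Sprague-Dawley rats. Where activity was measurable, Schild four-point design with at least ten determinations on three animals.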

For assay [4], the species on record is Rattus norvegicus. Kind of assay: Compound was tested in vitro for pressor activity on rat. It is filed as functional. The following applies: in the assay text read “in vivo” for “in vitro”. The gist of the method:
as §1

SMILES strings stand for the structures.

`CC[C@H](C)[C@@H]1NC(=O)[C@H](Cc2ccc(O)cc2)NC(=O)[C@@H](N)CSSC[C@@H](C(=O)N2CCC[C@H]2C(=O)N[C@@H](CC(C)C)C(=O)NCC(N)=O)NC(=O)[C@H](CC(N)=O)NC(=O)[C@H](CCC(N)=O)NC1=O` [OXYTOCIN]: the Activity is reported as 546 mg in the assay filed under Rattus norvegicus [1], 507 mg in the assay filed under Gallus gallus, 3.1 mg in the assay filed under Rattus norvegicus [3] and 2.7 mg in the assay listed under Rattus norvegicus [4]. For the same molecule, the Max uterotonic response in the assay listed under Rattus norvegicus [2] is listed as 100%.

For the origin of these results see ChEMBL document CHEMBL1121394, “Oxytocin and lysine-vasopressin with N5,N5-dialkylglutamine in the 4 position: effect of introducing sterically hindered groups into the hydrophilic cluster of neurohypophyseal hormones” (1980).
